Screening results deposited in PubChem BioAssay by several laboratories.
Rows were chosen to be rich in hits. Some 3.4% of all compounds tested hit in one or more screens of this group.
PKD1 kinase inh: blocks activity of human protein kinase D1; Q15139; PKD1 kinase fluorescence polarization assay; inhibition, % (no concentration beside the values); 200,000 compounds, 0.056% hits; AID 797; in the data active means inhibition above about 50%
Mdm2 ligase inh: blocks human Mdm2 ubiquitin ligase activity. Q00987. signal enhancement, % at 5 µM. 210,000 compounds, 0.11% hits. cell-based MDM2 ubiquitination luciferase reporter, 2 h; 0 = plate control, 100 = twice control, blank-subtracted. AID 1230;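 active means signal enhancement of 30% or more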;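 further: luminescence tracks abundance of the self-degrading MDM2-luciferase fusion protein; higher signal means inhibition of MDM2 E3 ligase activity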
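Test system: mammalian cells stably expressing self-ubiquitinating, self-degrading MDM2 E3–luciferase fusion; Amount: 2000 cells in each well; Medium: DMEM; Schedule: 4 h settle plus 2 h compound, 37 °C; Technique: SteadyLite luciferase luminescence after 15 min room-temperature reagent incubation; Benchmarks: plate control and blank wells.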
p97 inhibitor: blocks human p97 ATPase activity; recombinant p97 ATPase, Kinase-Glo ATP luminescence, 3 h; 220,000 compounds, 0.42% hits; inhibition, % at 8 µM; AID 1481; in the data active means inhibition above about 15%
ROMK primary: modulators of human ROMK potassium channel; P48048; Tet-inducible ROMK, thallium flux fluorescence; actives lie on both sides; B-score at 10 µM; 130,000 compounds, 2% hits; AID 1918;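 active means signal ratio slope over the read window, or its plate-corrected B-score, at least 3 SD from the plate mean, either direction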;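 further: B-score of the F/F0 ratio slope over 7 to 12 s after thallium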
Target sequence (P48048 whole entry, looked up): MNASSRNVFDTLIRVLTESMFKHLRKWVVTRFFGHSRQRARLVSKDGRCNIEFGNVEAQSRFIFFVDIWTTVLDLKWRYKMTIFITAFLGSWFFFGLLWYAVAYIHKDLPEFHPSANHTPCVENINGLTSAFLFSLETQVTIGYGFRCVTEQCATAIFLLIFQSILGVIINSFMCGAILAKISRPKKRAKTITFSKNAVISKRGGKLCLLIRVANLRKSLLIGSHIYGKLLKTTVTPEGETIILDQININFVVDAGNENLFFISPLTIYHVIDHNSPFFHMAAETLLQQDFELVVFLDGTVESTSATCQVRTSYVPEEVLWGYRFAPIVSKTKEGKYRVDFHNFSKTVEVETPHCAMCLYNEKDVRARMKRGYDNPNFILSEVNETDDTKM
Cl transport mod: KCC2 (human) Cl- transport modulation | Q9H2X9 | KCC2 cells, thallium flux FluoZin-2 fluorescence | B-score of Tl+ flux slope (higher = more flux/activation; lower = inhibition) at 10 µM | 190,000 compounds, 2.2% hits | AID 1456;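 active means thallium flux slope and its plate-corrected score both differing from the plate sample mean at a set confidence after two filtering rounds, in either direction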;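 further: slope of fluorescence scaled to starting intensity during 10 to 20 s after thallium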
DTT redox prof: compounds producing H2O2 with reducing agent – biochemical, NIH compound library profiling, artefact control for MLSCN library redox annotation, primary screen; DTT-dependent redox cycling H2O2, phenol red/HRP absorbance; 100% = 100 µM peroxide control, 0% = buffer; activation, % at 10 µM; 200,000 compounds, 0.03% hits;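 active means activation of at least 50% relative to the plate's high and low controls in the primary single-dose screen; inactive means activation below 50%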;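 further: compound incubated with DTT at 0.8 mM final as the reducing agent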
KCC2 sec1: KCC2 (human) modulation, secondary assay. shares compounds with Cl transport mod. HEK293-KCC2, thallium flux, FluoZin2 fluorescence; stronger effect = higher value. normalised thallium flux (F/F0 slope) at 10 µM. 3,700 compounds, 15% hits. AID 1713;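 active means thallium flux slope above the same plate's solvent-only control mean plus 3 SD; inconclusive means the two replicate wells disagree; inactive means no significant difference from solvent-only control wells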
KCC2 bumet counter: bumetanide-insensitive thallium flux in KCC2 cells with ouabain, counter-screen; shares compounds with Cl transport mod; HEK293-KCC2 + bumetanide/ouabain, thallium flux FluoZin2; stronger effect = higher value; normalized thallium flux at 10 µM; 3,700 compounds, 49% hits; AID 1714;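 active means thallium entry rate above the same plate's blocked-transporter control wells by more than 3 SD; inconclusive means the two repeat wells disagree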;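 further: raw slope of fluorescence over initial fluorescence between 10 and 20 s after thallium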
KCC2 sec2: confirmation of human KCC2 transport modulators. shares compounds with Cl transport mod. AID 1715. normalized thallium flux at 10 µM. 3,700 compounds, 23% hits. HEK293-KCC2, thallium flux FluoZin2 fluorescence; actives lie on both sides; F/F0 rise rate, 10–20 s post-thallium;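 active means thallium flux slope more than 3 SD above or below the plate's solvent-only control mean, mostly below; inconclusive means the two repeat wells disagreed; inactive means no significant shift from solvent-only controls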
HEK counter1: acts in parental HEK cells, KCC2 counter-screen. HEK293 parental cells, thallium flux FluoZin2, ouabain; baseline-ratio fluorescence slope, 10–20 s after thallium. thallium flux rate (normalised fluorescence) at 10 µM. shares compounds with Cl transport mod. 3,700 compounds, 46% hits;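 active means thallium flux rate significantly above the same plate's solvent-only control wells, beyond their mean plus 3 SD; inconclusive means the two replicate wells gave conflicting results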
KCC2 retest ouab: modulates human KCC2 on retest with ouabain; shares compounds with Cl transport mod; HEK293-KCC2, thallium flux FluoZin2 fluorescence; bidirectional: low = inhibitor, high = activator; raw Tl+ flux slope (below DMSO = inhibition, above = activation) at 10 µM; 3,700 compounds, 48% hits; AID 1717;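 active means thallium flux slope beyond 3 SD from same-plate DMSO control mean in most replicates, usually higher, sometimes lower; inconclusive means repeat tests gave conflicting results; inactive means no significant difference from controls in most replicates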;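 further: slope of initial-normalized fluorescence between seconds 10 and 20 after thallium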
HEK293 Tl flux2: acts in parental HEK cells, second KCC2 counter-screen. HEK293 parental, thallium flux FluoZin-2 fluorescence slope. shares compounds with Cl transport mod. thallium flux slope at 10 µM. 3,700 compounds, 33% hits;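 active means thallium flux slope above the same plate's solvent-control mean plus 3 SD in both duplicate wells; inconclusive means duplicate wells that disagreed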;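 further: run without ouabain in cells lacking the KCC2 cotransporter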
Of the large screens only hits and unclear results are named; the others gave an inactive call (follow-up assays come after a bar, where shown).

Cc1ccc(C)n1-c1ccc(C(=O)NN)cc1	none (no result: ROMK primary)
O=C(OCCN(CCOC(=O)c1ccncc1)S(=O)(=O)c1cccs1)c1ccncc1	none
Cc1ccc(OCCn2c(CCCO)nc3ccccc32)cc1	none
CC1(C)Cc2cccc(C(=O)Nc3ccc(Cl)cc3)c2O1	none (no result: PKD1 kinase inh, ROMK primary, DTT redox prof)
CC1(C)CC(=O)C(C=NCC2CCNCC2)=C(O)C1	none (no result: ROMK primary)
CN(C)S(=O)(=O)c1cccc(NC(=S)N/N=C/C2CC=CCC2)c1 (centres undefined)	none
C/C(=N\NC(=S)Nc1cccc(C)c1)c1ccco1	Cl transport mod 78 (no result: ROMK primary) | KCC2 sec1 0.028 | KCC2 bumet counter 0.085 | KCC2 sec2 inconclusive | HEK counter1 0.063 | KCC2 retest ouab 0.058 | HEK293 Tl flux2 0.062
CCOC(=O)c1c(-c2cccs2)csc1NC(=O)CCCC(=O)O	none (no result: Cl transport mod) | KCC2 sec1 inactive | KCC2 bumet counter 0.006 | KCC2 sec2 inactive | HEK counter1 inconclusive | KCC2 retest ouab inactive | HEK293 Tl flux2 inactive
CN1C(=O)/C(=C/c2cc(C(C)(C)C)c(O)c(C(C)(C)C)c2)NC1=S	Cl transport mod 12 (no result: ROMK primary) | KCC2 sec1 inactive | KCC2 bumet counter 0.018 | KCC2 sec2 inactive | HEK counter1 0.013 | KCC2 retest ouab inactive | HEK293 Tl flux2 0.012
O=C(COc1ccc(Cl)cc1)NNC(=O)c1ccccn1	Cl transport mod 4.4 (no result: ROMK primary) | KCC2 sec1 inactive | KCC2 bumet counter 0.019 | KCC2 sec2 inactive | HEK counter1 0.011 | KCC2 retest ouab inactive | HEK293 Tl flux2 inconclusive
COc1cccc(-c2nnc(NC(=O)c3ccc4ncsc4c3)o2)c1	Cl transport mod 8.84 | KCC2 sec1 0.0131 | KCC2 bumet counter 0.0383 | KCC2 sec2 inactive | HEK counter1 0.0166 | KCC2 retest ouab 0.0332 | HEK293 Tl flux2 inconclusive
CCN(CC(=O)NC(C)(C)C)C(=O)COc1c(Cl)cc(Cl)c2ccc(C)nc12	Cl transport mod 88.2 (no result: PKD1 kinase inh, ROMK primary, DTT redox prof) | KCC2 sec1 0.02 | KCC2 bumet counter 0.113 | KCC2 sec2 inactive | HEK counter1 inconclusive | KCC2 retest ouab 0.0898 | HEK293 Tl flux2 inconclusive
CCOC(=O)N1CCN(C(=O)c2cc(C)no2)CC1	Cl transport mod -3.9 (no result: p97 inhibitor, ROMK primary) | KCC2 sec1 inactive | KCC2 bumet counter inactive | KCC2 sec2 inactive | HEK counter1 inactive | KCC2 retest ouab inactive | HEK293 Tl flux2 inactive
CSC1=N/C(=C\c2cccnc2)C(=O)N1c1ccccc1	none (no result: ROMK primary)
Cc1ccccc1CN(c1ccc(C(=O)NCc2ccccn2)cc1)S(C)(=O)=O	none
O=C(NCc1ccccc1)c1cccc(COc2cc(Cl)ccc2Cl)c1	none (no result: ROMK primary)
Cc1ccc(Cn2ccc(NC(=O)c3cc(-c4ccco4)on3)n2)cc1	none (no result: Cl transport mod)
COc1ccc(C(=S)N2CCCCCC2)cc1	none (no result: Mdm2 ligase inh)
O=C(Cc1cccc2ccccc12)N/N=C/c1ccc(Sc2cccc3cccnc23)o1	Cl transport mod 10 | KCC2 sec1 inactive | KCC2 bumet counter 0.013 | KCC2 sec2 inactive | HEK counter1 0.011 | KCC2 retest ouab 0.025 | HEK293 Tl flux2 0.013
CCSC1=N/C(=C/c2ccsc2)C(=O)N1c1ccccc1	Cl transport mod -4.7 | KCC2 sec1 inactive | KCC2 bumet counter inactive | KCC2 sec2 inactive | HEK counter1 inactive | KCC2 retest ouab inactive | HEK293 Tl flux2 inactive
Cc1cc(NS(=O)(=O)c2ccccc2)c(C)c(Cl)c1O	none (no result: PKD1 kinase inh, p97 inhibitor, ROMK primary, Cl transport mod, DTT redox prof)
CC(C)Cn1c(=S)[nH]c2ccccc2c1=O	Cl transport mod 64 | KCC2 sec1 0.0099 | KCC2 bumet counter 0.12 | KCC2 sec2 0.086 | HEK counter1 0.086 | KCC2 retest ouab 0.092 | HEK293 Tl flux2 0.085
O=C(O)c1cccc(NC(=S)NC(=O)c2ccc(-c3ccccc3)cc2)c1	Cl transport mod -6.1 | KCC2 sec1 inconclusive | KCC2 bumet counter inactive | KCC2 sec2 0.022 | HEK counter1 0.0057 | KCC2 retest ouab 0.013 | HEK293 Tl flux2 inconclusive
CCOc1ccccc1C1C(C#N)=C(N)Oc2n[nH]c(CC)c21 (centres undefined)	Cl transport mod -4.9 (no result: ROMK primary) | KCC2 sec1 inactive | KCC2 bumet counter inactive | KCC2 sec2 inactive | HEK counter1 inactive | KCC2 retest ouab inactive | HEK293 Tl flux2 inactive
O=C(NCCSCc1ccccc1)c1cc(S(=O)(=O)N2CCOCC2)ccc1F	Cl transport mod -3.8 (no result: ROMK primary) | KCC2 sec1 inactive | KCC2 bumet counter inactive | KCC2 sec2 0.026 | HEK counter1 inactive | KCC2 retest ouab inconclusive | HEK293 Tl flux2 inactive
O=C(OCc1cc(=O)n2c(n1)sc1ccccc12)c1ccc(O)cc1	none
CCc1nc2ccccc2c(C(=O)OCC(=O)Nc2cccc(S(=O)(=O)NC3=NCCCCC3)c2)c1C	none (no result: PKD1 kinase inh, ROMK primary, DTT redox prof)
Cc1ccc(O)c(N=Cc2cc(Cc3ccccc3)cc([N+](=O)[O-])c2O)c1	Cl transport mod -3.8 | KCC2 sec1 inactive | KCC2 bumet counter inconclusive | KCC2 sec2 inactive | HEK counter1 inactive | KCC2 retest ouab 0.014 | HEK293 Tl flux2 inconclusive
CCc1cc2c(Sc3nc4ccccc4s3)ncnc2s1	none (no result: ROMK primary)
COc1ccc(NC(=O)CC2C(=O)N(C)C(=S)N2Cc2ccc3c(c2)OCO3)cc1 (centres undefined)	Cl transport mod 7.3 | KCC2 sec1 inactive | KCC2 bumet counter inactive | KCC2 sec2 inactive | HEK counter1 inactive | KCC2 retest ouab inactive | HEK293 Tl flux2 inactive
S=c1[nH]nc(CSCCOc2ccc(Cl)cc2Cl)o1	Cl transport mod 162 (no result: PKD1 kinase inh, ROMK primary, DTT redox prof) | KCC2 sec1 inactive | KCC2 bumet counter 0.056 | KCC2 sec2 inconclusive | HEK counter1 0.033 | KCC2 retest ouab 0.056 | HEK293 Tl flux2 inactive
CN1/C(=C\C(=O)COc2ccc3c(c2)OCO3)C(C)(C)c2ccccc21	Cl transport mod -4 (no result: ROMK primary) | KCC2 sec1 inactive | KCC2 bumet counter inactive | KCC2 sec2 0.025 | HEK counter1 inactive | KCC2 retest ouab inconclusive | HEK293 Tl flux2 inactive
Cc1cccc2sc(N(CCCN(C)C)C(=O)CN3C(=O)c4ccccc4C3=O)nc12	none
